The results in this text go back to PubChem BioAssay.

The structures appear in SMILES notation. The source made the active and inactive calls.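 How the source made its calls, unless noted: active means compounds giving at least 50% inhibition in the cell-based MKP-3 phosphatase rescue imaging test; inactive means the rest.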

Assay [1] can be described thus: inhibitors of TNFa-induced NFkB p65 translocation, primary screen, imaging, HUVEC, MLSMR starter and 10KST1 sets (AID 438;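 active means inhibition above 20% together with a positive visual image hit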;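 further: compound added about 3h40 before a 20 min TNFalpha stimulation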;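 on inhibition: signal is the nuclear over cytoplasmic p65 intensity ratio per well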). As to conditions: HUVEC TNFa-induced p65 nuclear translocation; cell count: measured here: nuclei count (cytotoxicity indicator), at 2.08 µM; inhibition: at 2 µM, stronger effect = higher value, 0% TNFa-plus-vehicle, 100% no-TNFa wells.
Assay [2] in a line: endothelial E-selectin expression blockers – imaging, HUVEC, immunofluorescence, MLSMR starter and 10KST1 sets, primary screen (AID 487;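 active means visually confirmed hit in the image check and inhibition above 20%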;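 on inhibition: signal is fraction of cell area covered by stained E-selectin grains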;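 on nuclei count: 100% = median nuclei count of all wells on the same plate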). As to conditions: HUVEC TNFalpha-induced E-selectin immunofluorescence imaging, at 2 µM; inhibition: stronger effect = higher value; nuclei count: measured here: cell number, toxicity.
Assay [3] is described as follows: Primary imaging screen for DUSP6 inhibitors that restore phospho-Erk in transfected HeLa cells, chemical complementation (AID 609).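 On inhibition: phospho-Erk level distribution per well compared with pooled transfected vehicle control wells.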 As to conditions: HeLa MKP-3 transfected, phospho-Erk imaging KS statistic, at 10 µM, cells stimulated with TPA for 15 min.
Assay [4] has as its target Dual specificity protein phosphatase 6 (Homo sapiens) (UniProt Q16828). The description is as above. As to conditions: HeLa MKP-3 transfected, phospho-Erk imaging KS statistic; at 10 µM; stronger effect = higher value; cells stimulated with TPA for 15 min.
For assay [5], the target named is Voltage-gated potassium channel subunit beta-2 (Rattus norvegicus) (UniProt P62483). In words: inhibitors of rat Kvbeta2 reductase activity – biochemical, NADPH fluorescence, primary screen (AID 622;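 active means fluorescence slope higher than the sample average by over 3 SD, cut at about -0.22 in these data, passing the limit was not always enough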;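 further: slope of raw intensity against log time taken from 70 to 1610 s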). As to conditions: recombinant KvBeta, 4-cyanobenzaldehyde reduction, at 10 µM, stronger effect = higher value.
Assay [6] shares this target. In words: enhancers of rat Kvbeta2 NADPH turnover – biochemical, NADPH fluorescence, primary screen (AID 623;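 active means NADPH fluorescence slope more negative than the mean of all samples by about 3 SD, 99.7% confidence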;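 further: fluorescence intensity change per second fitted from 20 to 320 s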). The settings on record: Recombinant KvBeta, NADPH fluorescence decrease slope, 10 min; at 10 µM; stronger effect = lower value.
The target in assay [7] is Alpha-2C adrenergic receptor (Homo sapiens) (UniProt P18825). In words: compounds altering alpha2C-coupled GIRK flux – cell-based, HEK293 alpha2C/GIRK1/2, thallium flux, primary screen (AID 624;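 active means fluorescence slope after compound addition differing from the mean of all screened samples at 99.7% confidence, in either direction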;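 further: slope of fluorescence ratio to pre-addition baseline per second over 15 to 24 s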). As to conditions: thallium flux BTC fluorescence, at 10 µM, actives lie on both sides.
The nature of assay [8]: inhibitors of larval lipid processing in zebrafish, primary screen, whole organism, PED6 fluorescence, gall bladder and intestine (AID 686;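 active means a full or partial loss of lipid-probe fluorescence in the fish gall bladder, intestine or both, judged by eye; inactive means no fluorescence loss, or compound toxic to the fish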;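 further: larvae 5 to 7 days old with five fish per well; signal comes from phospholipase A2 cleavage of quenched PED6 carried via bile; overnight exposure to compound and PED6 before scoring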). As to conditions: Zebrafish larvae PED6 lipid processing, fluorescence scoring; screened at 20 µM (by protocol). The gist of the method:
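system = live zebrafish larvae aged 5-7 days, whole organism | probe or stimulus = ingested quenched lipid PED6 at 100 nM | doses = 20 µM single dose | timing = overnight exposure | detection = fluorescence microscopy with visual scoring of gall bladder and intestine | read-out = visual per-well fluorescence inhibition score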

Assay [9] can be described thus: loss of swimming-algae plug formation – whole organism, Chlamydomonas reinhardtii, WT vs cilia-less mutant, absorbance, 96-well, primary screen (AID 463189;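 active means inhibition at or above 50% relative to wild type and mutant plate controls; inactive means inhibition below 50%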;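 further: 0% = wild type cc124 cells in DMSO and 100% = ciliumless bld1 mutant cells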). As to conditions: Chlamydomonas reinhardtii gravitaxis, OD600 absorbance, 2 days; at 10 µM; stronger effect = higher value.
Setting [10] is: measured here: cell density z-score.
[11] abbreviates: measured here: nuclear c-Myc green intensity z-score.
The mark [12] stands for this setting: measured here: nuclear pErk red intensity z-score, stronger effect = higher value.

Alpha-2C adrenergic receptor (Homo sapiens), sequence (P18825 whole entry, looked up): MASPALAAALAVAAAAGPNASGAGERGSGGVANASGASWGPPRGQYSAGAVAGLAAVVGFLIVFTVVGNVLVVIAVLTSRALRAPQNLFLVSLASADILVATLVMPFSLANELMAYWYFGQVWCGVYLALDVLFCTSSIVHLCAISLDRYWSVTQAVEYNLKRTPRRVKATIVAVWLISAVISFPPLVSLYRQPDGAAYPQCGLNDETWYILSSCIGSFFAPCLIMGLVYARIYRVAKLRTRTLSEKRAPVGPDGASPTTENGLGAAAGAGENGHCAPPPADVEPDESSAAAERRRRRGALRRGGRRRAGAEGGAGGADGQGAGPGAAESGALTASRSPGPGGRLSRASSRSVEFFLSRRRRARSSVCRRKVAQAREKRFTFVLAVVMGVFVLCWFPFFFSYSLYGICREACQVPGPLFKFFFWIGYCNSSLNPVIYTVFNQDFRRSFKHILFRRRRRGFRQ
Dual specificity protein phosphatase 6 (Homo sapiens), sequence (Q16828 whole entry, looked up): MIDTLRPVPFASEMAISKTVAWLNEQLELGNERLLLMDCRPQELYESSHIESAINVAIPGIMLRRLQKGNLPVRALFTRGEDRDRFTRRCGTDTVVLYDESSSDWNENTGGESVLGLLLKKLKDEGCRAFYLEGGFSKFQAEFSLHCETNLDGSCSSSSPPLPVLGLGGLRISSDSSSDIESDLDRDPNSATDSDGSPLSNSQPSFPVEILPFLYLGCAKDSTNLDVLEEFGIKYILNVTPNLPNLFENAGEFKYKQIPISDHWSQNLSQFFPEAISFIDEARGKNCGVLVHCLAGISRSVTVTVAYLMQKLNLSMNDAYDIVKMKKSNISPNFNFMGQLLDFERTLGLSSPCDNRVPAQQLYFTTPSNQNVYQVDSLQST
Voltage-gated potassium channel subunit beta-2 (Rattus norvegicus), sequence (P62483 whole entry, looked up): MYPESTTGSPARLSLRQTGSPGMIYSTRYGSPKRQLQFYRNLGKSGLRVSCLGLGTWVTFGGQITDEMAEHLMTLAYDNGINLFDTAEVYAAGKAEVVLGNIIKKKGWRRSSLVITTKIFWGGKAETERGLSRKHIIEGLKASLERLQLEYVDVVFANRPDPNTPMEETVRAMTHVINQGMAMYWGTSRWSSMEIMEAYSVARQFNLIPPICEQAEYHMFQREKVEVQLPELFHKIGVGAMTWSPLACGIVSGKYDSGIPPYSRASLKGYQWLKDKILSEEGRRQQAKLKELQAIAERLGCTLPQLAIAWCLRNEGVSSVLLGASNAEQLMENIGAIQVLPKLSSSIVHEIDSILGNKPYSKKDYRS

Turning to `Cc1ccccc1OCc1nc2ccccc2c(=O)n1NC(=O)c1ccco1`, the cell count in assay [1] came to 346. Further, the inhibition in assay [1] was -13.7% (inactive); in assay [2], -57% (inactive); in assay [4], 19.3% (inactive); in assay [9], 24.1% (inactive). In [2], the nuclei count is 104%. Besides, the z-score in assay [3] (setting [10]) is 0.846; in assay [3] (setting [11]), 0.49; in assay [3] (setting [12]), -1.53. Moreover, the fluorescence slope in assay [5] was -0.498 (inactive). Moreover, the NADPH fluorescence slope in assay [6] was -1.5e-05 (inactive). For the same molecule, in assay [7], the slope is 0.00616 (inactive). In addition, the molecule was classed as inactive in [8].
As for `Cc1c(-c2cccs2)[n+](=O)c2c(n1[O-])CCCC2`, in assay [1], the cell count amounted to 431. The inhibition in assay [1] is -16.7% (inactive); in assay [2], -128% (inactive); in assay [4] it was 15% (inactive); in [9], 15.1% (inactive). Besides, in [2], the nuclei count was 164%. Moreover, the z-score was 1.59 in [3] (setting [10]), -0.562 in assay [3] (setting [11]) and -0.0919 in assay [3] (setting [12]). Also, in assay [5], the fluorescence slope is -0.419 (inactive). Moreover, in assay [6], the NADPH fluorescence slope was -1.1e-05 (inactive). For the same molecule, the slope in [7] is 0.0072 (inactive). For the same molecule, the call in assay [8] was inactive.
Take `CCOP(=O)(c1ccccc1)c1nc(-c2ccccc2C)oc1N1CCCCC1` (stereo unspecified): the cell count in assay [1] was 603. The inhibition in assay [1] was -2.4% (inactive); in assay [2], -34% (inactive); in assay [4], 13.2% (inactive); in assay [9] it was 56.6% (active). The nuclei count in assay [2] is 167%. Besides, the z-score was -0.907 in assay [3] (setting [10]), 0.675 in assay [3] (setting [11]) and 1.07 in assay [3] (setting [12]). Also, the fluorescence slope in [5] was -0.49 (inactive). Moreover, the NADPH fluorescence slope in assay [6] is -0.000125 (inactive). The slope in assay [7] was 0.00422 (inactive). Further, in assay [8], the outcome was inactive.
`O=C1C(=O)N(CCN2CCOCC2)C(c2ccccn2)/C1=C(/O)c1ccccc1` (stereo unspecified): in assay [1], the cell count amounted to 382. For the same molecule, the inhibition in assay [1] was -4.7% (inactive); in assay [2] it was -87.4% (inactive); in assay [4] it was -0.159% (inactive); in [9] it was -11.4% (inactive). In assay [2], the nuclei count was determined as 107%. For the same molecule, the results for the z-score in assay [3] (setting [10]), in assay [3] (setting [11]) and in [3] (setting [12]) were -0.264, 0.535 and -1.2, respectively. Also, the fluorescence slope in assay [5] is -0.432 (inactive). The NADPH fluorescence slope in assay [6] is -1.4e-05 (inactive). Also, the slope in assay [7] is 0.00578 (inactive). The molecule was classed as inactive in [8].
Consider `CC1=C(C(=O)Nc2ccccc2)C(c2ccncc2)C(C#N)=C(SCC(=O)NC(C)C)N1` (stereo unspecified), for which the cell count in assay [1] came out at 532. Further, the inhibition in assay [1] is -8.3% (inactive); in [2] it was -82.1% (inactive); in [4], -1.12% (inactive); in [9] it was 5.12% (inactive). For the same molecule, the nuclei count in assay [2] amounted to 162%. Besides, the z-score in [3] (setting [10]) is -0.265; in assay [3] (setting [11]) it was 0.666; in [3] (setting [12]), 0.309. For the same molecule, the fluorescence slope in assay [5] is -0.309 (inactive). In addition, in [6], the NADPH fluorescence slope is 3.2e-06 (inactive). Also, the slope in [7] was 0.00489 (inactive). For the same molecule, the molecule was classed as inactive in assay [8].
As for `CN(C)c1ccc(-c2nn3c(-c4ccc(Cl)cc4)nnc3s2)cc1`, in assay [1], the cell count turned out to be 615. Further, the inhibition is -7.8% (inactive) in assay [1], -183% (inactive) in assay [2], 19.1% (inactive) in assay [4] and 14.6% (inactive) in assay [9]. The molecule further returned a nuclei count in assay [2] of 147%. Moreover, the z-score in assay [3] (setting [10]) was 0.167; in [3] (setting [11]) it was -0.869; in assay [3] (setting [12]) it was -2.02. In addition, in [5], the fluorescence slope is -0.409 (inactive). Further, the NADPH fluorescence slope in assay [6] is -0.000319 (inactive). In assay [7], the slope is 0.00702 (inactive). In addition, the molecule was called inactive in [8].
With `Cc1nc(NCCN)c(C#N)c2c1COC(C)(C)C2`, the cell count in [1] was determined as 666. For the same molecule, the inhibition was -1.2% (inactive) in assay [1], -117% (inactive) in assay [2], 1.75% (inactive) in assay [4] and 1.63% (inactive) in assay [9]. The nuclei count in [2] amounted to 165%. Besides, the z-score was -0.432 in assay [3] (setting [10]), -0.111 in [3] (setting [11]) and -0.818 in assay [3] (setting [12]). For the same molecule, the fluorescence slope in assay [5] was -0.506 (inactive). For the same molecule, the NADPH fluorescence slope in [6] was -1.4e-06 (inactive). Also, in [7], the slope was 0.00551 (inactive). In [8], the molecule was classed as inactive.

By inhibition is commonly meant the drop in the measured response relative to a control, in per cent.
